Measurements reported in ChEMBL document CHEMBL1121403, “Synthesis and mutagenicity of A-ring reduced analogues of 7,12-dimethylbenz[a]anthracene” (1980).

Assays:
[1] = test system: Salmonella typhimurium; assay: Mutagenic activity by measuring net reverent colonies per 10 ug of compound with Salmonella Typhimurium (TA 98 strain) in presence of S9 fraction; format: functional, Salmonella enterica subsp. enterica serovar Typhimurium
Method in brief: (§1)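 Standard Ames soft-agar plating with doses given in Me2SO. Five or more doses from 1 to ≥10 μg/plate were tested with and without S-9 mix from PCB-induced rat liver, at 20 μL S-9/plate from a common pool. Duplicate plates per dose, triplicate for spontaneous revertants. 2-Aminoanthracene served as activation control. Net revertants per 10 μg came from regression of the linear dose-response portion.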

[2] = test system: Salmonella typhimurium; assay: Mutagenic activity by measuring net reverent colonies per 10 ug of compound with Salmonella Typhimurium (TA1537 strain) in absence of S9 fraction; - indicates no mutagenic response; format: functional, organism-based; conditions: Salmonella enterica subsp. enterica serovar Typhimurium
Method in brief: (§2)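 Frame-shift strain TA1537 in Ames soft-agar plating with doses given in Me2SO, tested at up to 15 or 10 μg/plate with and without S-9 (PCB-induced rat liver, 20 μL/plate). Duplicate plates per dose, triplicate spontaneous. Scored mutagenic if reversion was dose-dependent and at least twice spontaneous. Values were normalized to net revertants per 10 μg.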

[3] = test system: Salmonella typhimurium; assay: Mutagenic activity by measuring net reverent colonies per 10 ug of compound with Salmonella Typhimurium (TA1537 strain) in presence of S9 fraction; - indicates no mutagenic response; format: functional, organism-based; conditions: Salmonella enterica subsp. enterica serovar Typhimurium; method in brief: as §2
[4] = test system: Salmonella typhimurium; assay: Mutagenic activity by measuring net reverent colonies per 10 ug of compound with Salmonella Typhimurium (TA 100 strain) in absence of S9 fraction; format: functional, Salmonella enterica subsp. enterica serovar Typhimurium; method in brief: as §1
[5] = test system: Salmonella typhimurium; assay: Mutagenic activity by measuring net reverent colonies per 10 ug of compound with Salmonella Typhimurium (TA 100 strain) in presence of S9 fraction; format: functional, Salmonella enterica subsp. enterica serovar Typhimurium; method in brief: as §1
[6] = test system: Salmonella typhimurium; assay: Mutagenic activity by measuring net reverent colonies per 10 ug of compound with Salmonella Typhimurium (TA 98 strain) in absence of S9 fraction; format: functional, Salmonella enterica subsp. enterica serovar Typhimurium; method in brief: as §1
[7] = test system: Salmonella typhimurium; assay: Mutagenic activity by measuring net reverent colonies per 10 ug of compound with Salmonella Typhimurium (TA1537 strain) in presence of S9 fraction; format: functional, Salmonella enterica subsp. enterica serovar Typhimurium; method in brief: as §2
[8] = test system: Salmonella typhimurium; assay: Mutagenic activity by measuring net reverent colonies per 10 ug of compound with Salmonella Typhimurium (TA 100 strain) in absence of S9 fraction; - indicates no mutagenic response; format: functional, organism-based; conditions: Salmonella enterica subsp. enterica serovar Typhimurium; method in brief: as §1
[9] = test system: Salmonella typhimurium; assay: Mutagenic activity by measuring net reverent colonies per 10 ug of compound with Salmonella Typhimurium (TA 98 strain) in absence of S9 fraction; - indicates no mutagenic response; format: functional, organism-based; conditions: Salmonella enterica subsp. enterica serovar Typhimurium; method in brief: as §1
[10] = test system: Salmonella typhimurium; assay: Mutagenic activity by measuring net reverent colonies per 10 ug of compound with Salmonella Typhimurium (TA1537 strain) in absence of S9 fraction; format: functional, Salmonella enterica subsp. enterica serovar Typhimurium; method in brief: as §2

Row | SMILES | Activity [1] | Activity [2] | Activity [3] | Activity [4] | Activity [5] | Activity [6] | Activity [7] | Activity [8] | Activity [9] | Activity [10]
1 | Cc1c2ccccc2c(C)c2c3c(ccc12)C=CCC3 | 25 | Not toxic | Not toxic | 58 | 69 | 146 | – | – | – | –
2 | Cc1c2ccccc2c(C)c2c1ccc1ccccc12 | 58 | Not toxic | – | – | 489 | – | 15 | Not toxic | Not toxic | –
3 | Cc1c2ccccc2c(C)c2c3c(ccc12)CCCC3 | 78 | – | – | 173 | 270 | 47 | 7 | – | – | 42
